The test system of test [1] is Nakaseomyces glabratus. The test can be described thus: Fungicidal activity against Candida glabrata isolate 2 assessed as log reduction in bacterial count at 16 times MIC after 48 hrs by time-kill analysis. As to conditions: isolate 2, 48 h. Type of test: functional. The method, boiled down: (§1)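 Isolates subcultured twice on SDA, suspended to 0.5 McFarland, giving ~1 x 10^5 to 5 x 10^5 CFU/ml in MOPS-buffered RPMI 1640 (pH 7.0) with or without drug at multiples of MIC (MIC by CLSI M27-A3). Tubes shaken at 35°C with continuous drug. Sampled at 0–48 h, diluted 10-fold and plated on SDA; CFU counted after 48 h at 35°C. Run twice per isolate; means.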

The subject of test [2] is Meyerozyma guilliermondii. The test is described as follows: Antifungal activity against Candida guilliermondii by NCCLS M27A broth microdilution method. Type of test: functional. On the technique in general: Dilution methods test growth across graded concentrations, often in twofold steps.
The subject of test [3] is Candida parapsilosis. The test can be described thus: Fungicidal activity against Candida parapsilosis isolate S assessed as log reduction in bacterial count at 4 times MIC after drug exposure for 1 hr followed by washout measured after 48 hrs in the absence of drug by PAFE study. Format: functional. As to conditions: Lodderomyces parapsilosis. The method, boiled down: (§2)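 Inoculum about 1 x 10^5 to 5 x 10^5 CFU/ml in RPMI 1640 (MOPS, pH 7.0) with drug, shaken at 35°C for 1 h. Cells were then washed and centrifuged at 1,400 x g for 10 min (3 cycles) and resuspended in warm drug-free RPMI. Samples plated on SDA at 0, 2, 4, 8, 12, 24 and 48 h; CFU counted after 48 h at 35°C. Run twice per isolate; means.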

Test [4] has as its system Candida parapsilosis. The test is described as follows: Fungicidal activity against Candida parapsilosis isolate 1 assessed as log reduction in bacterial count at 4 times MIC after drug exposure for 1 hr followed by washout measured after 48 hrs in the absence of drug by PAFE study. Type of test: functional. As to conditions: Lodderomyces parapsilosis. The method, boiled down: as §2

Test [5] deals with Candida parapsilosis. The test can be described thus: Fungicidal activity against Candida parapsilosis isolate A assessed as log reduction in bacterial count at MIC after drug exposure for 1 hr followed by washout measured after 48 hrs in the absence of drug by PAFE study. Type of test: functional. As to conditions: Lodderomyces parapsilosis. The method, boiled down: as §2
The subject of test [6] is Candida parapsilosis. The test can be described thus: Fungicidal activity against Candida parapsilosis isolate 1 assessed as log reduction in bacterial count at 4 times MIC after 48 hrs by time-kill analysis. Format: functional. As to conditions: Lodderomyces parapsilosis, isolate 1, 48 h. In a few lines:
as §1

In test [7] the test system is Candida parapsilosis. The test is described as follows: Increase in susceptibility to calcofluor white in Candida parapsilosis isolate 1 assessed as cell wall damage at 4 times MIC after 1 hr relative to control. Type of test: functional, organism-based. The method, boiled down:
(§3)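 Candida given a 1-h anidulafungin pulse in MOPS-buffered RPMI 1640 (pH 7.0) at 35°C, washed three times by centrifugation, and regrown drug-free. Cells collected 8 h later, grown in YPD with 1% glucose to exponential phase, and set to OD599 0.1. Undiluted culture and 10-fold dilutions (4 µl) spotted on YPD plates with calcofluor white, then 30°C for 72 h. Triplicate; compared with no-drug cells.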

In test [8] the test system is Candida albicans. The test can be described thus: Antifungal activity against Candida albicans isolate 1 assessed as cell wall damage at 4 times MIC by Transmission electron microscopy. Format: functional, organism-based. In a few lines:
(§4)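 Cells recovered 8 h after a 1-h drug exposure were grown on SDA for 24 h at 35°C. Colonies fixed at 4°C in 0.1 M cacodylate (pH 7.2) with 2% glutaraldehyde and 2% paraformaldehyde, ethanol-dehydrated and embedded in Lowicryl K4M. Thin sections examined by transmission EM.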

Another test has as its system Pichia kudriavzevii. The test is described as follows: Antifungal activity against Candida krusei isolate 1 assessed as cell wall damage at MIC by Transmission electron microscopy. Type of test: functional, organism-based. In a few lines:
as §4

Test [9] concerns Nakaseomyces glabratus. The test can be described thus: Antifungal activity against Candida glabrata isolate 3 assessed as time period for bacterial growth inhibition at 16 times MIC after 1 hr drug exposure. Format: functional. The method, boiled down:
(§5)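 Inoculum of about 1 x 10^5 to 5 x 10^5 CFU/ml in MOPS-buffered RPMI (pH 7.0), shaken at 35°C and exposed to drug for 1 h. Cells then washed and centrifuged three times and resuspended in drug-free warm RPMI. Samples plated on SDA at 0, 2, 4, 8, 12, 24 and 48 h, with CFU counted after 48 h at 35°C. Run twice per isolate; values are means.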

Test [10] relates to Candida albicans. The test is described as follows: Increase in susceptibility to SDS in Candida albicans ATCC 90028 assessed as cell wall damage at 16 times MIC after 1 hr relative to control. Type of test: functional, organism-based. The method, boiled down: (§6)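 Cells recovered 8 h after a 1-h drug exposure were grown in YPD with 1% glucose to exponential phase and adjusted to OD599 0.1. Undiluted culture and 10-fold serial dilutions were spotted onto YPD plates containing SDS (0.01 to 0.04%), then incubated 72 h at 30°C. Growth compared with unexposed control cells; triplicate.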

In test [11] the test system is Candida parapsilosis. The test is described as follows: Fungicidal activity against Candida parapsilosis isolate 1 assessed as log reduction in bacterial count at MIC after drug exposure for 1 hr followed by washout measured after 48 hrs in the absence of drug by PAFE study. Type of test: functional. As to conditions: Lodderomyces parapsilosis. In a few lines: as §2

The test system of test [12] is Candida parapsilosis. The test can be described thus: Increase in susceptibility to SDS in Candida parapsilosis isolate 1 assessed as cell wall damage at 16 times MIC after 1 hr relative to control. Type of test: functional, organism-based. In a few lines: as §6
The subject of test [13] is Candida parapsilosis. The test can be described thus: Fungicidal activity against Candida parapsilosis isolate A assessed as log reduction in bacterial count at 16 times MIC after drug exposure for 1 hr followed by washout measured after 48 hrs in the absence of drug by PAFE study. Format: functional. As to conditions: Lodderomyces parapsilosis. In a few lines: as §2

The test system of test [14] is Candida parapsilosis. The test can be described thus: Fungicidal activity against Candida parapsilosis isolate 1 assessed as log reduction in bacterial count at 16 times MIC after 48 hrs by time-kill analysis. As to conditions: Lodderomyces parapsilosis, isolate 1, 48 h. Format: functional. The method, boiled down: as §1
Test [15] has as its system Candida albicans. The test is described as follows: Antifungal activity against Candida albicans isolate 1 assessed as time period for bacterial growth inhibition at 16 times MIC after 1 hr drug exposure. Format: functional. The method, boiled down: as §5
Test [16] concerns Candida parapsilosis. The test is described as follows: Antifungal activity against Candida parapsilosis by NCCLS M27A broth microdilution method. Format: functional. As to conditions: Lodderomyces parapsilosis.
Test [17] relates to Candida albicans. The test is described as follows: Fungicidal activity against Candida albicans ATCC 90028 assessed as log reduction in bacterial count at 4 times MIC after drug exposure for 1 hr followed by washout measured after 48 hrs in the absence of drug by PAFE study. Type of test: functional. In a few lines:
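Starting inoculum ~1 x 10^5 to 5 x 10^5 CFU/ml in MOPS-buffered RPMI 1640 (pH 7.0) with drug at multiples of the CLSI M27-A3 MIC. After 1 h at 35°C, cells washed and centrifuged three times at 1,400 x g for 10 min, then resuspended in warm drug-free RPMI. Shaken at 35°C and plated on SDA at 0–48 h; CFU counted after 48 h. Run twice per isolate; means.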

The subject of test [18] is Candida parapsilosis. The test is described as follows: Increase in susceptibility to calcofluor white in Candida parapsilosis isolate 1 assessed as cell wall damage at 16 times MIC after 1 hr relative to control. Type of test: functional, organism-based. The method, boiled down: as §3
In test [19] the test system is Candida albicans. The test is described as follows: Fungicidal activity against Candida albicans isolate 2 assessed as log reduction in bacterial count at 16 times MIC after 48 hrs by time-kill analysis. Type of test: functional. As to conditions: isolate 2, 48 h. In a few lines:
as §1

The test system of test [20] is Nakaseomyces glabratus. The test can be described thus: Fungicidal activity against Candida glabrata isolate 1 assessed as log reduction in bacterial count at 16 times MIC after 48 hrs by time-kill analysis. Format: functional. As to conditions: isolate 1, 48 h. In a few lines:
as §1

Test [21] deals with Candida parapsilosis. The test can be described thus: Increase in susceptibility to calcofluor white in Candida parapsilosis isolate A assessed as cell wall damage at 16 times MIC after 1 hr relative to control. Format: functional, organism-based. The method, boiled down: as §3
The test system of test [22] is Candida parapsilosis. The test can be described thus: Fungicidal activity against Candida parapsilosis isolate A assessed as log reduction in bacterial count at 4 times MIC after drug exposure for 1 hr followed by washout measured after 48 hrs in the absence of drug by PAFE study. Format: functional. As to conditions: Lodderomyces parapsilosis. In a few lines:
as §2

The test system of test [23] is Candida albicans. The test is described as follows: Fungicidal activity against Candida albicans isolate 1 assessed as log reduction in bacterial count at MIC after 48 hrs by time-kill analysis. As to conditions: isolate 1, 48 h. Type of test: functional. In a few lines:
as §1

In brackets after ≈: the same amount, converted by molar mass. Activity calls are given as the source filed them. No cut-off for these calls is given here. Starred links: 1 amine or outer side, 2 acyl side, 3 side chain; linkers in the order of their positions; H or OH if unused. Positions of bridges follow the written chain, without caps; N, C: chain ends. Non-standard residues stand in square brackets, D forms with d. Residues, ends and D or L forms follow the SMILES beside them. *: point of attachment. pTerphenylCO(4''-OnC5H11) = CCCCCOc1ccc(-c2ccc(-c3ccc(C(=O)*)cc3)cc2)cc1; Orn(4R-OH,5R-OH) = O=C([C@H](C[C@@H](O)[C@@H](O)N[*:3])N[*:1])[*:2]; hTyr(3S-OH,4S-OH) = N[C@H](C(=O)O)[C@H](O)[C@@H](O)c1ccc(O)cc1; Pro(3S-OH,4S-Me) = C[C@H]1CN[C@H](C(=O)O)[C@H]1O; Hyp = O=C(O)[C@@H]1C[C@@H](O)CN1

Usually MIC90 stands for the lowest concentration that inhibits either 90% of growth or 90% of the strains tested, depending on the study. Higher therefore signals weaker potency.

As to `CCCCCOc1ccc(-c2ccc(-c3ccc(C(=O)N[C@H]4C[C@@H](O)[C@@H](O)NC(=O)[C@@H]5[C@@H](O)[C@@H](C)CN5C(=O)[C@H]([C@@H](C)O)NC(=O)[C@H]([C@H](O)[C@@H](O)c5ccc(O)cc5)NC(=O)[C@@H]5C[C@@H](O)CN5C(=O)[C@H]([C@@H](C)O)NC4=O)cc3)cc2)cc1` [ANIDULAFUNGIN] ({pTerphenylCO(4''-OnC5H11)}-[Orn(4R-OH,5R-OH)]T[Hyp][hTyr(3S-OH,4S-OH)]T[Pro(3S-OH,4S-Me)]; lactam 1-C), the log reduction in the test with Nakaseomyces glabratus [1] was determined as 3.14 log CFU/ml; in the test on Candida parapsilosis [3], 2.17; in the test on Candida parapsilosis [4], 2.46; in the test with Candida parapsilosis [5], 1.41; in the test on Candida parapsilosis [6], 3.07 log CFU/ml; in the test on Candida parapsilosis [11], 0.81. The log reduction in the test on Candida parapsilosis [13] worked out at 3.47; with Candida parapsilosis [14] it was 3.47 log CFU/ml; in the test with Candida albicans [17], 1.89; in the test with Candida albicans [19] it was 2.86 log CFU/ml; in the test on Nakaseomyces glabratus [20] it was 3.44 log CFU/ml; with Candida parapsilosis [22], 2.54. Besides, in the test with Candida albicans [23], the log reduction turned out to be 1.15 log CFU/ml. Further, the MIC90 (in test [2]; with Candida parapsilosis [16]) was 2 µg/mL (≈ 1.75 µM) each time. The outcome in the test with Candida parapsilosis [7], in the test with Candida albicans [8], in the test with Pichia kudriavzevii, in the test on Candida albicans [10], in the test with Candida parapsilosis [12] and with Candida parapsilosis [18] was Active. Besides, the result in the test with Candida parapsilosis [21] was Active. In addition, the Time with Nakaseomyces glabratus [9] and with Candida albicans [15] was 8 h in each case.

The values are drawn from ChEMBL document CHEMBL1671655, “Anidulafungin is fungicidal and exerts a variety of postantifungal effects against Candida albicans, C. glabrata, C. parapsilosis, and C. krusei isolates” (2009).
